# Bioassay records deposited in PubChem BioAssay by several laboratories.
# Shown are actives, neighbours in structure and some others; about 2.6% of the full set was active somewhere.
# Platelet DG rel: inhibitors of platelet dense granule secretion, primary screen, cell-based, MLPCN, human platelets; human platelet-rich plasma, SFLLRN dense granule ATP release, luminescence; inhibition, %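 (compounds screened at 7.5 µM in platelet-rich plasma)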; hit rate 0.22% among 300,000;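 active = mean replicate score, as percent of positive control, at or above 50; inconclusive = mean below 50 but at least one replicate at or above 50; inactive = mean and every replicate below 50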
# SENP1 inh: human SENP1 catalytic domain inhibitors, primary screen, biochemical, FRET, uHTS; hit rate 0.21% among 360,000; AID 624204, 2012; recombinant SENP1 catalytic domain, CyPet-SUMO1-YPet FRET cleavage; inhibition, % at 10 µM; Sentrin-specific protease 1 (Homo sapiens), Q9P0U3;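 active = inhibition at least 30% at 10 µM, raw YFP signal under a set limit, fluorescence ratio 0.5 to 1.5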;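 note: 0% = enzyme with DMSO and 100% = no enzyme wells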
# Target sequence (Q9P0U3 419-644 limits assumed): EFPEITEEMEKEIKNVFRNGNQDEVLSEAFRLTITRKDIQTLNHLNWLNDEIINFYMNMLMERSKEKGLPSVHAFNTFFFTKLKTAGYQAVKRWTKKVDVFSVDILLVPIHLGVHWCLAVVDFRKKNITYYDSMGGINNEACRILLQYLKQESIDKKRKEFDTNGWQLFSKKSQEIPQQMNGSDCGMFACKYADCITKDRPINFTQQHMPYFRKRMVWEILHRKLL
#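 Controls: no-enzyme wells low, DMSO-plus-enzyme wells high control. Test system: human recombinant His6-tagged SENP1 catalytic domain enzyme. Reagent: SFCypet-SUMO1-SFYpet FRET protein substrate, 25 nM final. Doses: one dose per compound, 10 µM, 0.5% DMSO. Detection: FRET, CFP and YFP emission. Timing: 50 min reaction at room temperature.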
# SENP8 block-1: human SENP8 protease inhibitors, primary screen, biochemical, fluorescence, Nedd8 protein substrate, uHTS; AID 602440, 2012; recombinant SENP8; hit rate 0.64% among 360,000; inhibition, % at 20 µM; in the data active = inhibition mostly above about 40%, no sharp cut-off; inactive = mostly below about 27%
# Target sequence (Q96LD8 whole entry, looked up): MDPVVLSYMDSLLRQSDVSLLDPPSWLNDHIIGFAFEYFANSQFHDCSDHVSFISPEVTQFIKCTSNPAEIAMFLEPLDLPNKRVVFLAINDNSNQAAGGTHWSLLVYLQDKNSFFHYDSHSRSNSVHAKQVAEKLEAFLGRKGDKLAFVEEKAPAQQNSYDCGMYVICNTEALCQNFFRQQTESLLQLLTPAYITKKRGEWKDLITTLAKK
# SENP8 block-2: SENP8 protease inhibitors, primary screen, biochemical, luminescence | Sentrin-specific protease 8 (Homo sapiens), Q96LD8 | purified SENP8, Z-RLRGG-aminoluciferin cleavage | inhibition, % at 10 µM | hit rate 1.2% among 330,000 | AID 2540, 2010; in the data active = inhibition above about 50%
# SENP7 block: SENP7 protease inhibitors, primary screen, biochemical, luminescence, uHTS; recombinant SENP7, Z-RLRGG-aminoluciferin luminescence, 40 min; inhibition, % at 5 µM; hit rate 1.5% among 330,000;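 active = inhibition above about 50% at the single test dose, limit read from the data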;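 note: plate controls were DMSO with enzyme for no effect and no enzyme buffer wells for full effect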
# SENP6 inh: SENP6 protease inhibitors, primary screen, biochemical, luminescence, uHTS; Sentrin-specific protease 6 (Homo sapiens), Q9GZR1; Recombinant SENP6 catalytic domain, aminoluciferin luminescence; inhibition, % at 10 µM; hit rate 1.8% among 330,000;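 active = inhibition above about 50% at the single tested dose, limit read from the data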;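 note: plate controls were DMSO wells with enzyme for no effect and DMSO wells lacking enzyme for full effect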
# * marks the source's active call; other numbers are inactive results; ? = inconclusive; . = no result given.
SMILES,Platelet DG rel,SENP1 inh,SENP8 block-1,SENP8 block-2,SENP7 block,SENP6 inh
COc1ccccc1N1CCN(C(c2ccc(N(C)C)cc2)c2nnnn2CCc2ccccc2)CC1 (stereo not drawn),1.2,-1.1,46.6*,-3.1,-5.8,-4.2
O=C(N/N=C/c1cc(O)ccc1[N+](=O)[O-])c1ccc2c(c1)OCCO2,-15.2,4.0,6.1,-9.4,6.3,-11.0
O=[N+]([O-])c1ccccc1NCCOc1ccccc1,-10.4,0.8,16.4,59.9*,73.3*,82.3*
OC[C@@H]1CN(Cc2ccc3c(c2)OCO3)C[C@H](n2cnc3c(NC4CCC4)ncnc32)O1,.,2.7,6.8,.,.,.
O=C(Nc1ccc(N2CCOCC2)c2nonc12)C1CCCC1,2.7,4.6,35.1,23.6,23.6,48.8
Nc1ccc(N)c(C(=O)O)c1,-0.6,37.5*,-12.9,17.2,3.7,-53.1
Oc1ccc(C=Nc2ccc3ncccc3c2)c(O)c1,-27.1,.,.,88.6*,25.0,84.2*
COc1cc2c(cc1OC)C(C(=O)NC(C)c1ccccc1)CC(=O)N2 (stereo not drawn),6.7,0.0,28.6,-1.9,13.0,-6.2
CC(=O)c1ccc(OCCNS(=O)(=O)c2ccc(-n3cnnn3)cc2)cc1,-1.9,2.9,11.5,1.4,2.3,9.2
O=C1c2ccccc2-c2onc3c(N4CCN(CCO)CC4)cc(N4CCN(C(=O)c5ccco5)CC4)c1c23,11.9,32.2*,74.7*,10.8,16.2,19.6
COc1ccccc1C(=O)Nc1nc2ccccc2[nH]1,57.2*,1.0,-23.4,96.7*,101.3*,97.9*
COc1ccc(-c2nnc(SCc3ccccc3F)o2)cc1OC,3.1,3.5,23.8,-0.1,2.0,4.4
CCOc1ccc(C(=O)Nc2cccc(-c3ccc(N4CCOCC4)nn3)c2)cc1OCC,2.6,-0.6,-22.4,-0.5,2.7,3.9
NS(=O)(=O)c1ccc(NC(=O)c2cccc(N3C(=O)c4ccccc4C3=O)c2)cc1,5.6,0.2,9.8,21.7,3.4,-8.5
O=S(=O)(Nc1ccc(-c2ccc(N3CCOCC3)nn2)cc1)c1ccc(Cl)c(Cl)c1,50.3*,-0.2,-37.5,-0.6,-0.7,-2.3
CCOC(=O)c1cccc(N/C=C/C(=O)c2ccc(OC)c(OC)c2)c1,-1.9,-90.7,-496.3,-19.2,-6.4,-5.1
O=C(CNC(=O)c1cccnc1)N=Nc1c(O)[nH]c2c(Br)cc(Br)cc12,0.7,0.7,44.3*,-4.3,10.6,8.8
COc1ccccc1N1CCN(C2=Nc3cccc4cccc2c34)CC1,-4.1,94.6*,28.3,-1.4,-2.4,1.8
CCOC(=O)c1ccc(N/C=C\C(=O)c2cccc(OC)c2)cc1,14.6,-133.9,-258.9,66.4*,86.3*,-5.3
COc1ccc(-c2noc(N3CCCC(C(=O)Nc4ccc(C(C)=O)cc4)C3)n2)cc1 (stereo not drawn),9.9,2.2,8.6,29.3,27.9,34.9
CC(C)(C)c1cc[n+](-c2[nH]c(=O)sc2/C=N/NC([S-])=Nc2ccccc2)cc1,0.0,45.5*,25.0*,3.6,4.0,-2.2
O=C(Nc1nc2ccccc2s1)c1ccccc1[N+](=O)[O-],5.6,-0.2,4.0,1.1,-20.3,19.6
COc1ccc2nc(NNC(=O)c3cc(=O)c4ccccc4o3)sc2c1,3.3,29.8,-47.3,22.5,-2.3,47.2
N#Cc1ccsc1NC(=O)COC(=O)c1cc2ccccc2cc1O,-5.3,5.0,-82.9,89.3*,89.0*,96.4*
CC(=O)c1cnc2cc(-c3ccc(Cl)cc3)nn2c1C,11.8,1.6,-439.3,-16.1,39.3,19.1
SMILES,Platelet DG rel,SENP1 inh,SENP8 block-1,SENP8 block-2,SENP7 block,SENP6 inh
Cc1ccc(C2C=CC(C#N)=CN2Cc2ccccc2)cc1 (stereo not drawn),.,-46.4,-100.5,.,.,.
CC(=O)NC12CC3CC(C1)CC(C(=O)N1CCN(c4ncccn4)CC1)(C3)C2,-2.9,0.7,-12.4,-4.0,-6.2,-11.0
COc1ccccc1NC(=O)Nc1ccc(C(=O)N2CCCCC2)cc1,92.2*,0.4,11.0,91.4*,97.4*,95.8*
O=C(O)CCN1C(=O)/C(=C\c2ccc(OCc3ccccc3)c(OCc3ccccc3)c2)SC1=S,0.2,-50.0,5.7,13.9,4.3,-1.7
COc1ncnc2c1NC1=C(S2)C(=NCCC(=O)O)CC(C)(C)C1,1.7,51.8*,-18.4,2.5,3.1,1.2
CC(C)(C)N(Cc1ccccc1)C(=O)COC(=O)c1ccc2ccccc2n1,.,-3.4,10.8,-5.7,6.3,-6.8
O=C(Nc1ccccc1)Nc1ccc2nnsc2c1,7.2,-0.9,-3.8,42.3,62.8*,54.1*
CCCCn1c(N)c(N(CC(C)C)C(=O)c2oc3ccc(Br)cc3c2C)c(=O)[nH]c1=O,-17.5,-17.1,-22.9,-0.6,-7.9,-18.0
COc1ccc(CCNC(=O)C2CCN(S(=O)(=O)c3ccc(C)cc3)CC2)cc1,-3.3,1.8,2.6,-5.4,7.1,6.6
O=C(/C(=C(\[O-])c1ccccc1)[n+]1ccc2ccccc2c1)c1ccccc1,-9.4,7.1,29.4,.,.,.
Cc1ccccc1NC(=O)CSc1nnc(-c2ccco2)c(-c2ccco2)n1,2.5,15.1,41.9*,8.3,5.1,6.8
Cn1cccc1/C=C1\SC(=Nc2cccc(O)c2)NC1=O,9.0,-118.4,13.5,54.3*,52.2*,77.8*
O=C1/C(=C/c2ccc(O)c([N+](=O)[O-])c2)SC(=S)N1Cc1ccccc1,4.6,37.5*,40.9*,92.4*,30.0,94.8*
O=C1CC(C(=O)O)(c2ccccc2)c2cccc(F)c21 (stereo not drawn),-5.3,-1.3,8.5,-8.8,-7.0,-1.6
COc1cccc(N=Nc2ccc(O)c3ncccc23)c1,18.3,2.9,33.8,73.3*,62.5*,76.8*
CCCCN(Cc1ccco1)S(=O)(=O)c1ccc(-c2ccc(=O)[nH]n2)s1,3.0,-1.9,-2.9,-1.3,-3.6,2.4
CCN(CC)S(=O)(=O)c1cccc(NC(=O)/C=C/c2ccc([N+](=O)[O-])cc2)c1,-4.0,5.7,14.6,-1.2,6.0,9.5
Nc1cccc(C2=Nc3cccc4cccc(c34)N2)c1,1.8,-6.5,45.7*,.,.,.
COc1cc(NS(=O)(=O)c2ccc(C)cc2)c2c(c1N)C(=O)c1ccccc1C2=O,.,18.0,41.4*,.,.,.
Cc1ccc(-n2c(C)cc(-c3csc(N)n3)c2C)cc1,-4.2,0.3,4.5,0.1,2.3,8.0
Cc1[nH]n(-c2ccccc2)c(=O)c1C(c1ccc(C(=O)O)cc1)c1c(C)[nH]n(-c2ccccc2)c1=O,8.0,2.5,71.2*,-2.7,18.0,26.1
COc1ccc(S(=O)(=O)N2CCC(C(=O)NC3CC3)CC2)cc1OC,-0.2,0.5,-1.9,3.0,-2.9,-4.1
CCc1ccc(S(=O)(=O)/N=C2\C=C(Nc3cccc(C(=O)O)c3)C(=O)c3ccccc32)cc1,-5.1,2.2,69.6*,95.0*,46.7,92.4*
